Consider 1 compound from publication PMC7276679 (Acta Pharmaceutica Sinica. B, 2019).

The data set is classed as in vivo, Sprague-Dawley rats. Particulars: 5 mg/kg p.o. The method, boiled down:
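8-week-old male WT and CRISPR/Cas9 Slco1b2 KO SD rats, fasted 12 h, given the OATP1B2 probe substrate as a CMC-Na suspension intragastrically. Plasma underwent ethyl acetate liquid–liquid extraction with mebendazole internal standard, then positive-ESI LC–MS/MS. Parameters were derived by non-compartmental analysis.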

For orientation: AUC(0-inf) means the area under the concentration-time curve extrapolated to infinity. Low values mean low exposure, high ones high exposure. As a reminder, the AUC(0-t) is exposure summed from dosing to a finite time, without extrapolation to infinity. The term CL/F denotes clearance divided by bioavailability, as obtained after extravascular dosing. What is called Cmax is the maximum level reached in the sampled fluid or tissue. As a reminder, the MRT last is the average time that molecules of a dose stay in the body. For orientation: Tmax means the time at which the peak concentration occurs. For orientation: Vd/F means the volume of distribution divided by bioavailability. By half-life is commonly meant the time needed for the level to fall by half in the phase considered. The low end stands for rapid decline, the high end for slow decline. For `O=C(O)C[C@H](O)C[C@H](O)/C=C/c1c(C2CC2)nc2ccccc2c1-c1ccc(F)cc1` [pitavastatin, Pitavastatin], for the setting “KO vs WT rats”, the “decrease of CL/F in KO rats compared with WT rats” value amounted to 38.5%, the “decrease of Vd/F in KO rats compared with WT rats” value is given as 39.8%, the “increase of AUC0–24 h in KO rats compared with WT rats” value came to 68.8% and the “increase of AUC0–inf in KO rats compared with WT rats” value was 68.8%. The total exposure AUC(0-inf) (male, Sprague-Dawley, rat, plasma, po, 5 mg/kg, AUC0–inf, Slco1b2 KO male rats, mean ± SD, n = 6) came to 3440 ± 1050 ng·h/mL. In addition, for the setting “male, Sprague-Dawley, rat, plasma, po, 5 mg/kg, AUC0–t, Slco1b2 KO male rats, mean ± SD, n = 6”, the AUC(0-t) amounted to 3410 ± 1040 ng·h/mL. For the same compound, the CL/F (male, Sprague-Dawley, rat, plasma, po, 5 mg/kg, CL/F, Slco1b2 KO male rats, mean ± SD, n = 6) is 26 mL/min/kg. This compound also gave a Cmax (male, Sprague-Dawley, rat, plasma, po, 5 mg/kg, Cmax, Slco1b2 KO male rats, mean ± SD, n = 6) of 1000 ± 336 ng/mL. For the setting “male, Sprague-Dawley, rat, plasma, po, 5 mg/kg, MRT0–t, Slco1b2 KO male rats, mean ± SD, n = 6”, this compound had a mean residence time MRT last of 3.65 ± 0.89 h. In addition, the time to peak (Tmax) (male, Sprague-Dawley, rat, plasma, po, 5 mg/kg, Tmax, Slco1b2 KO male rats, mean ± SD, n = 6) stood at 2.08 ± 0.97 h. This compound gave a Vd/F (male, Sprague-Dawley, rat, plasma, po, 5 mg/kg, Vd/F, Slco1b2 KO male rats, mean ± SD, n = 6) of 6.58 ± 1.9 L/kg. The same compound gave a half-life (male, Sprague-Dawley, rat, plasma, po, 5 mg/kg, t1/2, Slco1b2 KO male rats, mean ± SD, n = 6) of 2.92 ± 0.43 h.
